Consider eight compounds from ChEMBL document CHEMBL1137348, “Determination of the binding mode of thienopyrimidinedione antagonists to the human gonadotropin releasing hormone receptor using structure-activity relationships, site-directed mutagenesis, and homology modeling” (J Med Chem, 2006).

For assay [1], the target named is Gonadotropin-releasing hormone receptor (Homo sapiens, UniProt P30968, Y290L). Description: Displacement of [His5, D-Tyr6]GnRH from GnRHR Y290L mutant expressed in COS7 cells. It is filed as cell-based, COS-7. The method in brief:
(§1)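 Human GnRH-R mutants (all in F272(6.40)L background) electroporated into COS-7 cells. Membranes taken 36-48 h later and lysed by nitrogen cavitation. Shaken 2 h at room temperature, then filtered and scintillation counted.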

In assay [2] the target is Gonadotropin-releasing hormone receptor (Homo sapiens, UniProt P30968, Y284L). Description: Displacement of [His5, D-Tyr6]GnRH from GnRHR Y284L mutant expressed in COS7 cells. The format is cell-based, COS-7. The method, boiled down: as §1
Sequence of Gonadotropin-releasing hormone receptor (Homo sapiens, UniProt P30968, Y284L) (P30968 whole entry Y284L): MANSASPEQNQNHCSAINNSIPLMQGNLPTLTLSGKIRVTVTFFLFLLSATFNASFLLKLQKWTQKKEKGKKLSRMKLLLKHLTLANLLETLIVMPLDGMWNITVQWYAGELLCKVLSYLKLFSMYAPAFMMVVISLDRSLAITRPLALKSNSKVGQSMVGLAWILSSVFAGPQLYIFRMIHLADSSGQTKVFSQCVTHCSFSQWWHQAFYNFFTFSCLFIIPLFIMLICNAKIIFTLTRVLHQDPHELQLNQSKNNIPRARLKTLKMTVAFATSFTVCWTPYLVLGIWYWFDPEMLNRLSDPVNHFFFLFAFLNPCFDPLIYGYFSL
Assay [3] addresses Gonadotropin-releasing hormone receptor (Homo sapiens, UniProt P30968, D302N). Put plainly: Displacement of [His5, D-Tyr6]GnRH from GnRHR D302N mutant expressed in COS7 cells. It is filed as cell-based, COS-7. The method, boiled down:
as §1

For assay [4], the target named is Gonadotropin-releasing hormone receptor (Homo sapiens, UniProt P30968, M24I). Put plainly: Displacement of [His5, D-Tyr6]GnRH from GnRHR M24I mutant expressed in COS7 cells. It is filed as cell-based, COS-7. The method in brief: as §1
Sequence of Gonadotropin-releasing hormone receptor (Homo sapiens, UniProt P30968, M24I) (P30968 whole entry M24I): as the sequence (P30968 whole entry Y284L) above, with M24I, L284Y counted along it
Assay [5] has as its target Gonadotropin-releasing hormone receptor (Homo sapiens, UniProt P30968, N27A). Put plainly: Displacement of [His5, D-Tyr6]GnRH from GnRHR N27A mutant expressed in COS7 cells. The format is cell-based, COS-7. The method in brief:
as §1

The target in assay [6] is Gonadotropin-releasing hormone receptor (Homo sapiens, UniProt P30968, H306A). Description: Displacement of [His5, D-Tyr6]GnRH from GnRHR H306A mutant expressed in COS7 cells. The format is cell-based, COS-7. The method in brief:
as §1

Assay [7] addresses Gonadotropin-releasing hormone receptor (Homo sapiens, UniProt P30968, D302A). Description: Displacement of [His5, D-Tyr6]GnRH from GnRHR D302A mutant expressed in COS7 cells. It is filed as cell-based, COS-7. The method, boiled down: as §1
In assay [8] the target is Gonadotropin-releasing hormone receptor (Homo sapiens, UniProt P30968, F309L). Description: Displacement of [His5, D-Tyr6]GnRH from GnRHR F309L mutant expressed in COS-7 cells. The format is cell-based. The method, boiled down: as §1
Sequence of Gonadotropin-releasing hormone receptor (Homo sapiens, UniProt P30968, F309L) (P30968 whole entry F309L): as the sequence (P30968 whole entry Y284L) above, with L284Y, F309L counted along it
The target in assay [9] is Gonadotropin-releasing hormone receptor (Homo sapiens, UniProt P30968, F309Q). Put plainly: Displacement of [His5, D-Tyr6]GnRH from GnRHR F309Q mutant expressed in COS7 cells. It is filed as cell-based, COS-7. The method in brief:
as §1

Assay [10] deals with Gonadotropin-releasing hormone receptor (Homo sapiens, UniProt P30968, Q208E). Description: Displacement of [His5, D-Tyr6]GnRH from GnRHR Q208E mutant expressed in COS7 cells. The format is cell-based, COS-7. The method in brief:
as §1

The target in assay [11] is Gonadotropin-releasing hormone receptor (Homo sapiens, UniProt P30968, H306E). Description: Displacement of [His5, D-Tyr6]GnRH from GnRHR H306E mutant expressed in COS7 cells. The format is cell-based, COS-7. The method in brief: as §1
Sequence of Gonadotropin-releasing hormone receptor (Homo sapiens, UniProt P30968, H306E) (P30968 whole entry H306E): as the sequence (P30968 whole entry Y284L) above, with L284Y, H306E counted along it
In assay [12] the target is Gonadotropin-releasing hormone receptor (Homo sapiens, UniProt P30968, F272L). Put plainly: Displacement of [125I]-His5, D-Tyr6]GnRH from GnRHR F272L mutant expressed in COS7 cells. It is filed as cell-based, COS-7. The method, boiled down: as §1
Sequence of Gonadotropin-releasing hormone receptor (Homo sapiens, UniProt P30968, F272L) (P30968 whole entry F272L): as the sequence (P30968 whole entry Y284L) above, with F272L, L284Y counted along it
For assay [13], the target named is Gonadotropin-releasing hormone receptor (Homo sapiens, UniProt P30968, F313L). Description: Displacement of [His5, D-Tyr6]GnRH from GnRHR F313L mutant expressed in COS7 cells. The format is cell-based, COS-7. The method in brief: as §1
Sequence of Gonadotropin-releasing hormone receptor (Homo sapiens, UniProt P30968, F313L) (P30968 whole entry F313L): as the sequence (P30968 whole entry Y284L) above, with L284Y, F313L counted along it
The target of assay [14] is Gonadotropin-releasing hormone receptor (Homo sapiens, UniProt P30968, L300A). Put plainly: Displacement of [His5, D-Tyr6]GnRH from GnRHR L300A mutant expressed in COS7 cells. It is filed as cell-based, COS-7. The method, boiled down:
as §1

Sequence of Gonadotropin-releasing hormone receptor (Homo sapiens, UniProt P30968, F309Q) (P30968 whole entry F309Q): as the sequence (P30968 whole entry Y284L) above, with L284Y, F309Q counted along it
Sequence of Gonadotropin-releasing hormone receptor (Homo sapiens, UniProt P30968, H306A) (P30968 whole entry H306A): as the sequence (P30968 whole entry Y284L) above, with L284Y, H306A counted along it
Sequence of Gonadotropin-releasing hormone receptor (Homo sapiens, UniProt P30968, Y290L) (P30968 whole entry Y290L): as the sequence (P30968 whole entry Y284L) above, with L284Y, Y290L counted along it
Sequence of Gonadotropin-releasing hormone receptor (Homo sapiens, UniProt P30968, L300A) (P30968 whole entry L300A): as the sequence (P30968 whole entry Y284L) above, with L284Y, L300A counted along it
Sequence of Gonadotropin-releasing hormone receptor (Homo sapiens, UniProt P30968, Q208E) (P30968 whole entry Q208E): as the sequence (P30968 whole entry Y284L) above, with Q208E, L284Y counted along it
Sequence of Gonadotropin-releasing hormone receptor (Homo sapiens, UniProt P30968, N27A) (P30968 whole entry N27A): as the sequence (P30968 whole entry Y284L) above, with N27A, L284Y counted along it
Sequence of Gonadotropin-releasing hormone receptor (Homo sapiens, UniProt P30968, D302A) (P30968 whole entry D302A): as the sequence (P30968 whole entry Y284L) above, with L284Y, D302A counted along it
Sequence of Gonadotropin-releasing hormone receptor (Homo sapiens, UniProt P30968, D302N) (P30968 whole entry D302N): as the sequence (P30968 whole entry Y284L) above, with L284Y, D302N counted along it

Consider `CN(CCc1ccccc1)Cc1c(-c2ccc([N+](=O)[O-])cc2)sc2c1c(=O)n(-c1ccccc1)c(=O)n2Cc1c(F)cccc1F`, for which the IC50 – broadly, the midpoint of a concentration-inhibition curve – is 1.9 µM in [1]; more than 10 µM in assay [2]; 1.9 µM in [3]; more than 10 µM in assay [4]; 1.3 µM in [5]; 3.3 µM in assay [6]. Further, the IC50 in assay [7] is 1.6 µM; in [8], more than 10 µM; in assay [9] it was more than 10 µM; in assay [10] it was 5 µM; in assay [11], 7.1 µM; in [12] it was 1.1 µM. Further, the IC50 in assay [13] and in assay [14] was more than 10 µM throughout.

Turning to `CN(Cc1ccccc1)Cc1c(-c2ccc([N+](=O)[O-])cc2)sc2c1c(=O)n(-c1ccccc1)c(=O)n2Cc1c(F)cccc1F`, the IC50 in assay [1] was 1.1 µM; in [2] it was more than 10 µM; in assay [3], 1.4 µM; in assay [4] it was more than 10 µM; in assay [5] it was 1.6 µM; in assay [6] it was 3 µM. The IC50 in assay [7] was 1.9 µM; in assay [8] it was more than 10 µM; in assay [9], more than 10 µM; in assay [10], more than 10 µM; in [11] it was more than 10 µM; in assay [12], 0.6 µM. Moreover, the IC50 in [13] and in [14] was more than 10 µM throughout.

In the case of `CN(Cc1ccccc1)Cc1c(-c2ccc(NC(=O)c3ccccc3)cc2)sc2c1c(=O)n(-c1ccccc1)c(=O)n2Cc1c(F)cccc1F`, the IC50 in assay [1] came out at 0.02 µM; in assay [2] it was 1.5 µM; in [3], 0.013 µM; in [4] it was 0.38 µM; in assay [5] it was 0.026 µM; in assay [6], 0.4 µM. In addition, the IC50 turned out to be 0.015 µM in [7]; 0.1 µM in [8]; 0.22 µM in [9]; 0.031 µM in [10]; 0.8 µM in assay [11]; 0.006 µM in assay [12]. Moreover, the IC50 came to 0.4 µM in assay [13] and 0.022 µM in assay [14].

Turning to `CN(Cc1ccccc1)Cc1c(-c2ccc(N)cc2)sc2c1c(=O)n(-c1ccccc1)c(=O)n2Cc1c(F)cccc1F`, the IC50 in assay [1] was 0.39 µM; in assay [2], more than 10 µM; in assay [3], 0.53 µM; in assay [4] it was 4 µM; in assay [5], 0.37 µM; in assay [6] it was 0.71 µM. In addition, the half-maximal inhibitory concentration (IC50) was 0.39 µM in assay [7]; 0.95 µM in assay [8]; more than 10 µM in assay [9]; 1.5 µM in assay [10]; 0.5 µM in assay [11]; 0.21 µM in [12]. Further, the IC50 in assay [13] is more than 10 µM; in [14], 1.6 µM.

Take `CC(=O)Nc1ccc(-c2sc3c(c2CN(C)Cc2ccccc2)c(=O)n(-c2ccccc2)c(=O)n3Cc2c(F)cccc2F)cc1`: the IC50 in assay [1] was determined as 0.052 µM; in assay [2] it was 4.4 µM; in assay [3], 0.16 µM; in [4], 2.3 µM; in assay [5], 0.031 µM; in [6] it was 1.7 µM. Moreover, the IC50 in [7] was 0.21 µM; in assay [8], 1.1 µM; in assay [9], 2.4 µM; in assay [10] it was 0.23 µM; in assay [11], 1.6 µM; in [12], 0.029 µM. Also, the IC50 in [13] is 2 µM; in assay [14], 0.24 µM.

For `CN(CCc1ccccn1)Cc1c(-c2ccc([N+](=O)[O-])cc2)sc2c1c(=O)n(-c1ccccc1)c(=O)n2Cc1c(F)cccc1F`, the IC50 in assay [1] was 0.9 µM; in [2], 2 µM; in assay [3] it was 0.04 µM; in assay [4], more than 10 µM; in assay [5], 0.2 µM; in assay [6] it was 0.24 µM. Besides, the IC50 in assay [7] stood at 0.058 µM; in [8], 2.65 µM; in assay [9], 3.6 µM; in assay [10] it was 0.45 µM; in [11] it was 0.4 µM; in assay [12] it was 0.052 µM. Besides, the IC50 in assay [13] came to 4.5 µM; in [14] it was 0.11 µM.

As for `CN(Cc1ccccc1)Cc1c(-c2ccc(NC(=O)NCc3ccccc3)cc2)sc2c1c(=O)n(-c1ccccc1)c(=O)n2Cc1c(F)cccc1F`, the IC50 in assay [1] came to 0.07 µM; in assay [2], 6 µM; in [3] it was 0.5 µM; in assay [4] it was 0.39 µM; in assay [5] it was 0.03 µM; in assay [6], 0.6 µM. For the same compound, the IC50 was 1.1 µM in assay [7]; 0.9 µM in assay [8]; 1.2 µM in assay [9]; 0.07 µM in assay [10]; 4 µM in assay [11]; 0.02 µM in [12]. In addition, the IC50 in assay [13] was determined as 1.4 µM; in [14], 0.19 µM.

For the compound `CN(Cc1ccccc1)Cc1c(-c2ccc(NC3=NCCN3)cc2)sc2c1c(=O)n(-c1ccccc1)c(=O)n2Cc1c(F)cccc1F`, the IC50 in [1] is 0.35 µM; in assay [2] it was 5 µM; in assay [3] it was 2.1 µM; in assay [4], more than 10 µM; in assay [5] it was 0.48 µM; in [6] it was 4.4 µM. In addition, the IC50 stood at 3.3 µM in assay [7]; 1.8 µM in assay [8]; 5.2 µM in assay [9]; 1.4 µM in assay [10]; 0.8 µM in [11]; 0.24 µM in assay [12]. In addition, the IC50 in assay [13] is more than 10 µM; in [14], 1.02 µM.
